Rows were chosen to be rich in hits. Some 5.3% of all compounds tested hit in one or more screens of this group.
T cruzi inh – inhibitors of intracellular T. cruzi growth, primary screen, luminescence, NIH3T3 host cells. T. cruzi beta-gal in NIH3T3, 90 h. inhibition, % (test concentration not listed). actives 1.4% (n = 300,000). AID 1885, 2009;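 active = mean inhibition across valid replicates above about 55%, limit read from the data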;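 also: signal also drops with host cell toxicity which is not excluded here; higher percent means less beta-gal luminescence so fewer parasites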
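Material: NIH/3T3 host cells with β-galactosidase reporter T. cruzi; Input: 5,000 host fibroblasts per well; Medium: DMEM, 2% fetal bovine serum; Compound: 50 nL DMSO compound solution per well; Schedule: 3 h host attachment, then at least 90 h co-culture; Detection: luminescent β-galactosidase signal after 60 min lysis.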
Mdm2 MdmX PPI – inhibitors of human Mdm2-MdmX association, primary screen, cell-based, luminescence, split luciferase, SaOS-2, uHTS; actives 3% (n = 330,000); inhibition, % at 8 µM; SaOS-2 split-luciferase Mdm2/MdmX complementation; Protein Mdm4 (Homo sapiens) + E3 ubiquitin-protein ligase Mdm2 (Homo sapiens), …; AID 485346, 2010;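 active = inhibition of at least 50% at 8 µM in the primary screen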
Target sequence (O15151 whole entry, looked up): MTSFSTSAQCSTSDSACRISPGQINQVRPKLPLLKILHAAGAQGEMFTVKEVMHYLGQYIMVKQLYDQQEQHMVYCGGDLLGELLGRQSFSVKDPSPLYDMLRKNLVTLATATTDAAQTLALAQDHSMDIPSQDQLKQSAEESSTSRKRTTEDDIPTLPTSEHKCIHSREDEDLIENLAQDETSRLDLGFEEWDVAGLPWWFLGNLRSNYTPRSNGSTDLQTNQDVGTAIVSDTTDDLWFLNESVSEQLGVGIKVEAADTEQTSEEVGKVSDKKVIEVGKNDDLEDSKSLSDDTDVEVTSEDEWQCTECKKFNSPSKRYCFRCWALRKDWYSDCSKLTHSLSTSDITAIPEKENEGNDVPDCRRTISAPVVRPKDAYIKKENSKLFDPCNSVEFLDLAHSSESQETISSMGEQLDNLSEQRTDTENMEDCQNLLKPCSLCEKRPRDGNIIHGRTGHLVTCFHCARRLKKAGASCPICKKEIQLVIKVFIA
Target sequence (Q00987 whole entry, looked up): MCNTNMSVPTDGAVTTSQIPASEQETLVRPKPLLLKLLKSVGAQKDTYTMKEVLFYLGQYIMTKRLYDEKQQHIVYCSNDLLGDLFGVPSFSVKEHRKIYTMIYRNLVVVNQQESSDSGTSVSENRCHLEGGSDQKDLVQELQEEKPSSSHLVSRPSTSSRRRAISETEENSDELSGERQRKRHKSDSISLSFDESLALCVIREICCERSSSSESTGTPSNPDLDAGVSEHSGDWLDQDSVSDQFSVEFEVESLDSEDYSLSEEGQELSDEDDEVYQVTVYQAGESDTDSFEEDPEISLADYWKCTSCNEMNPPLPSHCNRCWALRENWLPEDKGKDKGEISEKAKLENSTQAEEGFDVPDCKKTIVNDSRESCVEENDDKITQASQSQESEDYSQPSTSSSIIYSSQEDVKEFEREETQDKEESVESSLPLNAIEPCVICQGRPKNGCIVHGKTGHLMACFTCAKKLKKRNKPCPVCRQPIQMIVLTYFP
Calb FLC – C. albicans growth inhibition with fluconazole, primary screen, CaCi-2 strain, Alamar Blue fluorescence | growth inhibition, % (no concentration beside the values) | actives 0.57% (n = 300,000) | C. albicans CaCi-2 + fluconazole, 48 h;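 active = growth inhibition above about 58% in most replicates, limit read from the data, passing the limit was not always enough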;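 also: all wells also contain fluconazole at 8 µg/ml as a sub-toxic cotreatment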
NALP3 yeast inh – NALP3 inflammasome inhibitors in reconstituted yeast, primary screen, luminescence, uHTS. actives 0.39% (n = 330,000). inhibition, % at 10 µM. Yeast reconstituted NLRP3/ASC/caspase-1, beta-gal luminescence, 24 h;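 active = inhibition of 50% or more; inactive = inhibition below 50%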
Beta cell apopt – inhibitors of cytokine-induced beta cell apoptosis, primary screen, luminescence | actives 0.8% (n = 300,000) | INS-1E cytokine-induced death, ATP luminescence, 48 h; percent of positive-control rescue, neutral wells zero | protection from apoptosis, % (no concentration beside the values);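 active = Every replicate reaches about 75%, or at least half do and their mean reaches it too, limit read from the data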;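 also: higher means more ATP so stronger rescue from cytokine killing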
CSC inhib – cancer stem cell viability inhibitors, primary screen, luminescence; cancer stem cell-like cells viability; inhibition, % at 7.5 µM; actives 1.1% (n = 300,000); AID 2717, 2010; in the data active = inhibition above about 75%; tested in HMLE shEcad cells
Mdm2-MdmX conf – Mdm2-MdmX complex disruptors, retested hits, confirmation, luminescence, single concentration. actives 55% (n = 10,000). shares compounds with Mdm2 MdmX PPI. Mdm2-MdmX binding, luminescent assay. inhibition, % at 8 µM; in the data active = inhibition above about 40%
Full FLuc ctr – full-length luciferase signal inhibition, confirmation, counter-screen for Mdm2/MdmX interaction inhibitor project, cell-based, single concentration, SaOS-2. shares compounds with Mdm2 MdmX PPI. SaOS-2 full-length luciferase counterscreen, luminescence. inhibition, % at 8 µM. actives 77% (n = 6,200). AID 504607, 2011;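 active = mean inhibition at 8 µM reaching about 37%, which flags the compound as non-specific, limit read from the data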;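 also: p53-null SaOS-2 cells with luciferase driven by a doxycycline-inducible promoter; compound on cells about two nights before reading with doxycycline added after day one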
Hits are given with their value; n = inactive; x = not tested or not shown.

SMILES | T cruzi inh | Mdm2 MdmX PPI | Calb FLC | NALP3 yeast inh | Beta cell apopt | CSC inhib | Mdm2-MdmX conf | Full FLuc ctr
C=C1[C@@H](C)[C@H]2[C@H](Cc3ccccc3)NC(=O)[C@]23OC(=O)/C=C/[C@H](O)CCC[C@@H](C)C/C=C/[C@H]3[C@@H]1O | n | 82 | x | n | n | n | 71 | 53
O=c1[nH]c(=S)n(C2CC2)c(O)c1C=Nc1ccc2c(c1)OCO2 | n | n | n | n | x | n | x | x
C[C@]12CCC(=O)C=C1C=C[C@@H]1[C@@H]2CC[C@@]2(C)[C@H]1CC[C@@]2(O)CCC(=O)O | x | n | x | n | n | n | x | x
COC(=O)C1=C(c2ccccc2OCc2ccccc2)C[C@@H]2CC[C@H]1N2C(=O)NCc1ccc(C(C)(C)C)cc1 | x | n | x | n | n | n | x | x
CC1CCC/C=C/C2CC(O)CC2C(O)/C=C/C(=O)O1 (stereo not given) | n | 96 | n | n | 99 | 131 | 100 | 52
COC(=O)C1=C(C)NC(C)=C(C(=O)OC)C1c1ccccc1[N+](=O)[O-] | n | 97 | n | n | x | n | 53 | n
CCOC(=O)c1ccccc1NC(=O)c1c(O)[nH]c(=S)[nH]c1=O | n | n | n | n | n | n | x | x
O=C(CCNC(=O)N1C[C@H]2C[C@@H](C1)c1cccc(=O)n1C2)Nc1ccc(F)cc1 | n | n | n | n | n | n | x | x
O=P(CCl)(Nc1ccccc1)C(Cl)(Cl)Cl (stereo not given) | n | n | n | n | n | n | x | x
C[C@]12CCC(=O)C=C1CCC1C2CC[C@@]2(C)C1CC[C@]2(C)O (stereo not given in full) | x | n | x | n | n | n | x | x
OC(c1cccc(Cl)c1)(c1cccc(Cl)c1)C1CN2CCC1CC2 (stereo not given) | n | 74 | n | n | n | n | 59 | 56
CCOc1ccccc1-n1c(O)c(C=NCCCN(CC)CC)c(=O)[nH]c1=O | n | n | n | n | n | n | x | x
C[C@H]1CCC[C@H](O)CCCCCc2cc(O)cc(O)c2C(=O)O1 | n | n | x | n | n | n | x | x
C[N+]1(C)[C@@H]2CC[C@H]1CC(OC(=O)[C@@H](CO)c1ccccc1)C2 (stereo not given in full) | n | n | n | n | n | n | x | x
CC1CCC(C(C)C)C(OC(=O)Cn2c(COc3ccccc3)[n+](C)c3ccccc32)C1 (stereo not given) | 73 | 98 | n | n | 106 | 98 | 96 | 54
C[C@H]1CCC[C@@H](O)CCC/C=C/c2cc(O)cc(O)c2C(=O)O1 | n | n | n | n | n | x | x | x
O=c1[nH]c2ccccc2n1C1CCN(CCCC(c2ccc(F)cc2)c2ccc(F)cc2)CC1 | n | 66 | x | n | n | 98 | n | x
O=C1C(=O)c2ccccc2-c2ccccc21 | n | 99 | x | n | 121 | 107 | 100 | n
Brc1ccc(-[n+]2c(-c3ccccc3)cc(-c3ccccc3)cc2-c2ccccc2)cc1 | n | 87 | n | n | 129 | n | 74 | n
CC(=O)[C@H]1CC[C@H]2[C@@H]3CC[C@H]4C[C@H](O)CC[C@]4(C)[C@H]3C(=O)C[C@]12C | n | n | n | n | n | n | x | x
CC(N)Cc1ccccc1Sc1ccc(O)cc1 (stereo not given) | n | n | n | n | n | n | x | x
CCOC(=O)CC(NC(=O)C(Cc1ccc(N(CCCl)CCCl)cc1)NC(C)=O)C(=O)OCC (stereo not given) | n | 81 | n | n | n | n | 57 | n
O=C1/C(=C\c2ccccc2)C2OCC=C3CN4CCC56c7ccccc7N1C5C2C3CC46 (stereo not given) | n | 71 | n | n | n | n | 51 | 70
C[C@]12CCC3C(CC[C@H]4C[C@@H](O)CC[C@]34C)C1[C@H]1CN=N[C@H]1[C@@H]2O (stereo not given in full) | x | n | x | n | n | n | x | x
COC(=O)C1=C(c2cc3ccccc3s2)C[C@@H]2CC[C@H]1N2C(=O)N1CCC(O)CC1 | n | n | n | n | n | n | x | x
SMILES | T cruzi inh | Mdm2 MdmX PPI | Calb FLC | NALP3 yeast inh | Beta cell apopt | CSC inhib | Mdm2-MdmX conf | Full FLuc ctr
COC(=O)c1ccc(NC(=O)CSc2nc3ccc(N4C(=O)C5C6C=CC(C6)C5C4=O)cc3s2)cc1 (stereo not given) | n | 69 | n | n | n | n | n | x
CNCC(O)c1cc(OCc2ccccc2)c(OCc2ccccc2)cc1F (stereo not given) | n | 82 | n | n | n | n | n | x
O=C1NC(=O)C(=Cc2ccc(-c3ccc(Cl)cc3)o2)C(=O)N1 | n | 53 | n | n | n | n | n | x
COC(=O)C1=C(c2cccc(OC)c2OC)C[C@@H]2CC[C@H]1N2C(=O)NCCNC(C)=O | n | n | n | n | n | n | x | x
C/C(=C\c1ccc(N(C)C)cc1)[N+](=O)[O-] | n | 100 | n | n | x | n | n | x
CN(C)C(=O)O/N=C(\N)COc1ccc(C(C)(C)C)cc1 | n | 98 | n | n | n | n | 96 | 57
Clc1ccc(C(c2ccc(Cl)cc2)n2cc[n+](CC(OCc3ccc(Cl)cc3Cl)c3ccc(Cl)cc3Cl)c2)cc1 (stereo not given) | x | 100 | x | n | 121 | 107 | 70 | n
CC(=O)O[C@@]12CO[C@@H]1C[C@H](O)[C@@]1(C)C(=O)[C@H](O)C3=C(C)[C@@H](OC(=O)[C@H](O)[C@@H](NC(=O)c4ccccc4)c4ccccc4)C[C@@](O)([C@@H](OC(=O)c4ccccc4)C12)C3(C)C (stereo not given in full) | 55 | 54 | n | n | n | n | 63 | 50
[O-]c1ccccc1-[n+]1c(-c2ccccc2)cc(-c2ccccc2)cc1-c1ccccc1 | n | 90 | 96 | n | 95 | n | 71 | n
COC(=O)C1=C(c2cc3ccccc3s2)C[C@@H]2CC[C@H]1N2C(=O)N1CCCCC1 | n | 52 | n | n | n | n | 57 | 40

Bioassay records deposited in PubChem BioAssay by several laboratories.
